Hits are enriched below; roughly 2.9% of the tested compounds scored in any of these assays.
SIRT5 inh: sirtuin-5 (human) deacylase inhibition; Purified SirT5, succinyl-peptide AMC, trypsin-coupled fluorescence; Q9NXA8; hit rate 1.1% among 330,000; inhibition, % at 15 µM; in the data active = inhibition above about 15%; inconclusive = no clear call, values can overlap the other calls
Target sequence (Q9NXA8 whole entry, looked up): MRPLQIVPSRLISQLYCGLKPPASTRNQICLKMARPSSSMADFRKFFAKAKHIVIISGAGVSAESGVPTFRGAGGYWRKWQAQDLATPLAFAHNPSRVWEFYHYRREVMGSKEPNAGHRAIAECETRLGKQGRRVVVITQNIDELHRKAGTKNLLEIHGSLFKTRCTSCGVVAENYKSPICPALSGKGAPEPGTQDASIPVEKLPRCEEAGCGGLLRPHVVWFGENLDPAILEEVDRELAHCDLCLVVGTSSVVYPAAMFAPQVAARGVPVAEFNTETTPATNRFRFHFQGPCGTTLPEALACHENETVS
DENV2 CPE rescue: inhibitors of DENV2 cytopathic effect | DENV2-infected cells, cytopathic effect rescue, plate reader | CPE inhibition, % at 9.99 µM | hit rate 1.7% among 350,000; in the data active = CPE inhibition above about 20%, passing the limit was not always enough; inconclusive = no clear call, values can overlap the other calls; tested in BHK-21 cells;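 note: 0% = median of neutral control wells and 100% = median of positive control wells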
E-selectin induc: induces E-selectin expression in human endothelial cells; hit rate 0.37% among 260,000; P16581; activation, % at 7.58 µM; AID 686992; HUVEC E-selectin immunofluorescence imaging; normalized: neutral wells 0, TNF-alpha wells 100;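 active = mean E-selectin-positive cell signal at least 10% of the positive control, reached in at least 60% of replicates, without over 20% cell loss; inconclusive = no rule given, readout overlaps actives, possibly toxicity-flagged; inactive = the rest, including those meeting only one limit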
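material = human umbilical vein endothelial cells (HUVEC), E-selectin induction | quantity = 3,000 cells/well | medium = EGM-2 growth medium on 0.1% gelatin-coated wells | technique = immunofluorescence imaging | read-out basis = % PE-positive cells | control set = TNF-alpha positive control, DMSO neutral control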
* = called active by the depositor; ? = inconclusive; nt = no result given.

SMILES	SIRT5 inh	DENV2 CPE rescue	E-selectin induc
Cc1noc(C)c1S(=O)(=O)Nc1ccc2c(c1)C(=O)N([C@H](C)CO)C[C@@H](C)[C@H](CN(C)Cc1ccc3c(c1)OCO3)O2	4	7	26*
CCN1C(=O)N[C@@H](CCc2ccccc2)[C@H](C(=O)OC)[C@H]1C	nt	-1	0
Cc1ccc(S(=O)(=O)N(C)C[C@@H]2Oc3cc(C4=CCCC4)ccc3S(=O)(=O)N([C@@H](C)CO)C[C@H]2C)cc1	5	5	0
CC(=O)Nc1cccc(-c2ccnc3c2CC(C)(C(=O)Nc2cccc(C(F)(F)F)c2)O3)c1 (configuration not stated)	3	4	1
O=S(=O)(Cc1cc(N2CCOCC2)nc(-c2ccccn2)n1)c1ccccc1	5	33*	nt
CO[C@H]1CN(C)C(=O)c2ccc(NC(C)=O)cc2OC[C@@H](C)N(S(C)(=O)=O)C[C@@H]1C	-2	1	0
CCCC#Cc1ccc([C@H]2[C@@H](CO)N3CCCCN(CC4CC4)C[C@@H]23)cc1	-5	-3	nt
COc1cc2cc(CCCOC(=O)CCC(=O)O)oc(=O)c2cc1OC	nt	28*	0
Cc1noc(C)c1S(=O)(=O)Nc1ccc2c(c1)C(=O)N([C@@H](C)CO)C[C@H](C)[C@@H](CN(C)Cc1ccc(C(=O)O)cc1)OCCCC[C@H](C)O2	-5	34*	0
CCCCn1nnnc1C1(C)CCC(=O)N1Cc1cccs1 (configuration not stated)	nt	13	0
COc1ccc(-c2coc3c(C(=O)N4CCN(C)CC4)cccc23)c(C)c1	nt	-10	0
CCCc1c(-c2ccccc2OC)ncn1CCc1ccccc1OC	nt	14	0
O=C(COC(=O)CNC(=O)c1ccccc1)NC1CCCCC1	-2	11	nt
COc1ccc(C(C)=O)cc1CSc1nnc(Nc2c(C)cccc2C)s1	21*	nt	nt
O=C(NC1CCCCC1)[C@H]1[C@H](CO)[C@H]2Cn3c(cccc3=O)[C@@H]1N2Cc1cccnc1	3	10	0
O=C(Cc1cn(Cc2ccccc2)c2ccccc12)Nc1ccc(Oc2cccnc2)cc1	-6	49*	0
CC(=O)n1cc([C@H]2C=C(C(=O)N3CCN(Cc4ccccc4)CC3)O[C@@H](OCc3ccc(CO)cc3)C2)c2ccccc21	4	0	nt
COc1ccc(NC(=O)Nc2ccc3c(c2)C(=O)N([C@@H](C)CO)C[C@H](C)[C@H](CN(C)Cc2ccc(Cl)c(Cl)c2)O3)cc1	19*	1	11
CCC(=O)Nc1ccc2c(c1)OC[C@@H](C)N(C(=O)Nc1ccccc1F)C[C@@H](C)[C@H](OC)CN(C)C2=O	nt	22*	0
Cc1ccc(S(=O)(=O)N(C)C[C@H]2Oc3ncc(C#CC4(O)CCCC4)cc3C(=O)N([C@@H](C)CO)C[C@@H]2C)cc1	2	9	-1
COc1ccc(S(=O)(=O)NNC(=O)C2CC(c3cccnc3)=NO2)cc1 (configuration not stated)	-5	-3	nt
O=S(=O)(c1ccc(F)cc1)N1CC[C@@H]2[C@H]1c1cc(-c3ccc(F)cc3)ccc1N[C@@H]2CO	nt	86*	-1
COc1ccc(CN(C)C[C@@H]2Oc3ccc(NC(=O)Nc4ccc(OC)cc4)cc3C(=O)N([C@@H](C)CO)C[C@H]2C)cc1	19*	-11	1
CN1CCN(S(=O)(=O)c2ccc3c4c(cccc24)C(=O)N3)CC1	nt	-5	0
O=C(c1ccccn1)N1CC(=O)N2[C@H](CO)[C@@H](c3ccc(C#CCc4ccccc4)cc3)[C@@H]2C1	-2	11	1
SMILES	SIRT5 inh	DENV2 CPE rescue	E-selectin induc
CCCNC(=O)Nc1ccc2c(c1)OC[C@H](C)N(C(=O)c1ccccc1F)C[C@@H](C)[C@H](OC)CN(C)C2=O	2	40*	0
COc1ccc(/C=N/N2CCN(c3ccc(Cl)cc3)CC2)cc1	0	2	nt
COc1cccc(-c2ccc(C3[C@H]4CNC[C@@H]3N4CC3CCOCC3)cc2)c1 (some centres not stated)	0	-2	0
CCOC(CNC(=O)c1[nH]c(C(F)(F)F)nc1-c1ccccc1)OCC	9	2	0
Cc1ccc(S(=O)(=O)N(C)C[C@H]2OCCCC[C@H](C)Oc3ccc(NS(=O)(=O)c4c(C)noc4C)cc3C(=O)N([C@@H](C)CO)C[C@@H]2C)cc1	7	43*	nt
NCCNc1ccc([N+](=O)[O-])cc1	5	-1	6
C[C@@H]1CN([C@H](C)CO)C(=O)Cc2cc(NC(=O)Nc3ccc(F)cc3)ccc2O[C@@H]1CN(C)CC1CC1	0	8	nt
Cc1ccc(NC(=O)C2CCN(S(=O)(=O)c3ccc4c(c3)oc(=O)n4C)CC2)cc1	-1	-5	nt
C[C@H]1CN([C@@H](C)CO)C(=O)c2cc(C#CCN(C)C)cnc2O[C@@H]1CN(C)Cc1ccccn1	0	-10	0
Cc1ccc(NS(=O)(=O)c2cccc([N+](=O)[O-])c2)nc1	2	5	nt
C[C@H](CO)N1C[C@H](C)[C@H](CN(C)C(=O)Nc2cccc(C(F)(F)F)c2)OCc2cn(nn2)CCCC1=O	nt	nt	0
CN1C(=O)C(c2cn(C)c3ccccc23)(c2cn(C)c3ccccc23)c2cc(F)ccc21	2	30*	0

Assay outcomes (PubChem)
